Tests used:
[1] = system: A549; assay: cells; settings: Homo sapiens, A549, 72 h
[2] = cells; settings: Homo sapiens, MKN-45, 72 h
[3] = system: HT-29; assay: cells; settings: Homo sapiens, HT-29, 72 h
[4] = cells; settings: Homo sapiens, NCI-H460, 72 h
[5] = Potency index, ratio of foretinib IC50 to compound IC50 for human H460 cells; type: functional
[6] = target: Macrophage-stimulating protein receptor (Homo sapiens, UniProt Q04912); assay: Inhibition of Ron (unknown origin) using poly (Glu, Tyr) 4:1 as substrate after 30 mins by HTRF assay
Outline: (§1)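 Purified tyrosine kinase with poly(Glu,Tyr) 4:1 substrate (20 µg/mL) and ATP (10 mM solution) in 50 mM HEPES pH 7.0 buffer containing DTT, MgCl₂, MnCl₂, 0.1% NaN₃; compounds at various concentrations in 1% DMSO. Inhibition normalised to enzyme-free and uninhibited controls; IC50 from inhibition curves.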

[7] = target: Epidermal growth factor receptor (Homo sapiens, UniProt P00533); assay: Inhibition of EGFR (unknown origin) using poly (Glu, Tyr) 4:1 as substrate after 30 mins by HTRF assay
Outline: as §1

[8] = target: Mast/stem cell growth factor receptor Kit (Homo sapiens, UniProt P10721); assay: Inhibition of c-Kit (unknown origin) using poly (Glu, Tyr) 4:1 as substrate after 30 mins by HTRF assay
Outline: as §1

[9] = target: Vascular endothelial growth factor receptor 2 (Homo sapiens, UniProt P35968); assay: Inhibition of VEGFR-2 (unknown origin) using poly (Glu, Tyr) 4:1 as substrate after 30 mins by HTRF assay
[10] = target: T1, Receptor-type tyrosine-protein kinase FLT3 (Homo sapiens, UniProt P36888); assay: Inhibition of FLT-3 (unknown origin) using poly (Glu, Tyr) 4:1 as substrate after 30 mins by HTRF assay
T1 sequence (P36888 whole entry): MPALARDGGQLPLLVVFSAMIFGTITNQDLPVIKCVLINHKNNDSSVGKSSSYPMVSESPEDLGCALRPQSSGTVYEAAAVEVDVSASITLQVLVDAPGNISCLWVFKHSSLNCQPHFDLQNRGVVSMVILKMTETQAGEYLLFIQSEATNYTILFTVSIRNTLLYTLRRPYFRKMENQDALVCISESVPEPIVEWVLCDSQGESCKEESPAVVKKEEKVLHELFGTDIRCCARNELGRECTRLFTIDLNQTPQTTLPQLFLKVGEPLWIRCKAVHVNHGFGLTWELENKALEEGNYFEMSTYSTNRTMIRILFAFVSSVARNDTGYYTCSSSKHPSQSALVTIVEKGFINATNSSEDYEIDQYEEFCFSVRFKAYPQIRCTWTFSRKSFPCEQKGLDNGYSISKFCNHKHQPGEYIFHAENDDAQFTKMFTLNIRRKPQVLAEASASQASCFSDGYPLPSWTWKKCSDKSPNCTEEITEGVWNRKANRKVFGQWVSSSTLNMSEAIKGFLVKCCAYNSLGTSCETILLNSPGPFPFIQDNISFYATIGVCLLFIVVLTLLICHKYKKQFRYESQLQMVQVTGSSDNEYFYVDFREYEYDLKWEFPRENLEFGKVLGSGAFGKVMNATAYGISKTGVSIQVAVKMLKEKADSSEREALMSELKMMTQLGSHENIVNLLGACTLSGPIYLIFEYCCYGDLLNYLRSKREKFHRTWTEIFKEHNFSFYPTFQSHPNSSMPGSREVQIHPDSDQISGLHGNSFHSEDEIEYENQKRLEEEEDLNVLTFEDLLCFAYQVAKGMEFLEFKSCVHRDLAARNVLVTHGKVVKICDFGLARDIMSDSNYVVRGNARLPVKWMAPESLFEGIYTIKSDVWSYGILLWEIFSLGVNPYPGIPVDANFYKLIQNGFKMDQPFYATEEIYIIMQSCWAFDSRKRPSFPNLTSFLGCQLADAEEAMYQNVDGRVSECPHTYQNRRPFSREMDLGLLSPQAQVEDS

[11] = system: MKN-45; assay: Potency index, ratio of foretinib IC50 to compound IC50 for human MKN45 cells; type: functional
[12] = target: Hepatocyte growth factor receptor (Homo sapiens, UniProt P08581); assay: Inhibition of c-Met (unknown origin) using poly (Glu, Tyr) 4:1 as substrate after 30 mins by HTRF assay
Sequence of Hepatocyte growth factor receptor (P08581 whole entry): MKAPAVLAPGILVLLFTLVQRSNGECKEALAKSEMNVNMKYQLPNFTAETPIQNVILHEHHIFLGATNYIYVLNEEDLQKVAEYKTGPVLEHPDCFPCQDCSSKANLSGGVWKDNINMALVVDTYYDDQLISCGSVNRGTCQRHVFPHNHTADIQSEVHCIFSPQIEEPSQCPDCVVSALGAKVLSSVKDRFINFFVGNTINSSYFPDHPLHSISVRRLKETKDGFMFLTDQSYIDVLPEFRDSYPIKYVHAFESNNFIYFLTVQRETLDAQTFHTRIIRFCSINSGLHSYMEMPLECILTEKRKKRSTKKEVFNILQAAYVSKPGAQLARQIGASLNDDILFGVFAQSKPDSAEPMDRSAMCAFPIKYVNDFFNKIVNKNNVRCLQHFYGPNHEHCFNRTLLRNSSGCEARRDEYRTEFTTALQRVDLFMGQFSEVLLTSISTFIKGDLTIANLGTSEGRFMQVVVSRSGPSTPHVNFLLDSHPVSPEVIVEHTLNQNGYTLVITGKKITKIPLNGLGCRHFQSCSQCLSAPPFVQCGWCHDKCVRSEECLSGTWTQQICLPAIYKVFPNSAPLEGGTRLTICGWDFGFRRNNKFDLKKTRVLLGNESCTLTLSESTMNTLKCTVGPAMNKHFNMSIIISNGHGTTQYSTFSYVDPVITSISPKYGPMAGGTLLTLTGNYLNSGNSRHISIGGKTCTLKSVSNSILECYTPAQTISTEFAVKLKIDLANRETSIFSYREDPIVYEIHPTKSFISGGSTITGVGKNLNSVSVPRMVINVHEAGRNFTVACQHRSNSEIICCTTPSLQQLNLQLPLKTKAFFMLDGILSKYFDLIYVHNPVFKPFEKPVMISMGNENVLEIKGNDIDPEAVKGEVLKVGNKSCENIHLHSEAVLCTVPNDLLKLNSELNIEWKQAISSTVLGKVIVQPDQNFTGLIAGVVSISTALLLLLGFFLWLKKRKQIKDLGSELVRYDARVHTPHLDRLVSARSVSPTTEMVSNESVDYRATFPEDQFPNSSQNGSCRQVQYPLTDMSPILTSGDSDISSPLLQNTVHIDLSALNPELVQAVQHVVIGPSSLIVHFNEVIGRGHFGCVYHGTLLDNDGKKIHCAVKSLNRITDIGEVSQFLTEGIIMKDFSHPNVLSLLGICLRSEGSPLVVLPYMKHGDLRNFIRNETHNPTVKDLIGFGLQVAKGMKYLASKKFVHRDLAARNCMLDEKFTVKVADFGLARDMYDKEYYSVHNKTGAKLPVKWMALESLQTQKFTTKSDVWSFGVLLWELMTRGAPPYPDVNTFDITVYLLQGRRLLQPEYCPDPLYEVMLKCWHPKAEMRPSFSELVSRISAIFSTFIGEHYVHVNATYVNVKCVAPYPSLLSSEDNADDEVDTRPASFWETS

Sequence of Epidermal growth factor receptor (P00533 whole entry): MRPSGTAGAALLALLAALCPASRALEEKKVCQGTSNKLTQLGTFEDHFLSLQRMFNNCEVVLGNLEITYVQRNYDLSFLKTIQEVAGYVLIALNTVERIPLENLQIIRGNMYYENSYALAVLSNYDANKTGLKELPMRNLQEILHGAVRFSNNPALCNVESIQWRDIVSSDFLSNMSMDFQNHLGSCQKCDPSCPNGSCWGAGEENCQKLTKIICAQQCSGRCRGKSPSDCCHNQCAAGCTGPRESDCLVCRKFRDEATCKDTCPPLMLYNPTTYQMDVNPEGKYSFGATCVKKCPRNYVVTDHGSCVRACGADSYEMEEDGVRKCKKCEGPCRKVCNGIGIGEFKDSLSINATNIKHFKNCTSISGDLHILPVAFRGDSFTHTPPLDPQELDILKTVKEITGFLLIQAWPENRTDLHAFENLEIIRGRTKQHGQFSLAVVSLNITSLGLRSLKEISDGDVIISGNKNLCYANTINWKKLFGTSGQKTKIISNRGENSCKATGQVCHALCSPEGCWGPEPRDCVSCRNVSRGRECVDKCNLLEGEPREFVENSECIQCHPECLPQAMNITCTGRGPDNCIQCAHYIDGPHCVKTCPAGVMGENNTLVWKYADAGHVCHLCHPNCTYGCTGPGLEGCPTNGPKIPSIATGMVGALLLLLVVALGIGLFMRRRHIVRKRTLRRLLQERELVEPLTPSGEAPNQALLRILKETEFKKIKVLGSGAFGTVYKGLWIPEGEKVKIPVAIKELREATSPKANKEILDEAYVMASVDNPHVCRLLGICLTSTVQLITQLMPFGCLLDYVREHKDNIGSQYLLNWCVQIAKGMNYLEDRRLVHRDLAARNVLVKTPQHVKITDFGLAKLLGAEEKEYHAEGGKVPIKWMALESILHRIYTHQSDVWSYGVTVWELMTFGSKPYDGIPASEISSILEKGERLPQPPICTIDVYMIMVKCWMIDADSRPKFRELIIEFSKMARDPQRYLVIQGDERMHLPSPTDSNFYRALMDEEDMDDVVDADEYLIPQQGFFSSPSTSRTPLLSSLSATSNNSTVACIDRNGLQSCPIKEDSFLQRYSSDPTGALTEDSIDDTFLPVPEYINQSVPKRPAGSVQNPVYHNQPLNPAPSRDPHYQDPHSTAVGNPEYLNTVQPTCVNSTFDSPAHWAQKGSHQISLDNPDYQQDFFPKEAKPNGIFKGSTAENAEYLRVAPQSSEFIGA
Sequence of Macrophage-stimulating protein receptor (Q04912 25-304 limits assumed): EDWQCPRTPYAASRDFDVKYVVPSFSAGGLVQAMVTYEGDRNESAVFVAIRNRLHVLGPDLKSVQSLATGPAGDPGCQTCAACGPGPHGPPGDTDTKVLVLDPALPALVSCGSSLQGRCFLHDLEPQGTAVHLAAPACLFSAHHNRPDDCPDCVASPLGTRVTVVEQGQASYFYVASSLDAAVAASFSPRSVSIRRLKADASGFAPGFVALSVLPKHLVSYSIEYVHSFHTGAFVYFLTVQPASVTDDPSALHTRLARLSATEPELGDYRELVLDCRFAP
Sequence of Macrophage-stimulating protein receptor (Q04912 310-1400 limits assumed): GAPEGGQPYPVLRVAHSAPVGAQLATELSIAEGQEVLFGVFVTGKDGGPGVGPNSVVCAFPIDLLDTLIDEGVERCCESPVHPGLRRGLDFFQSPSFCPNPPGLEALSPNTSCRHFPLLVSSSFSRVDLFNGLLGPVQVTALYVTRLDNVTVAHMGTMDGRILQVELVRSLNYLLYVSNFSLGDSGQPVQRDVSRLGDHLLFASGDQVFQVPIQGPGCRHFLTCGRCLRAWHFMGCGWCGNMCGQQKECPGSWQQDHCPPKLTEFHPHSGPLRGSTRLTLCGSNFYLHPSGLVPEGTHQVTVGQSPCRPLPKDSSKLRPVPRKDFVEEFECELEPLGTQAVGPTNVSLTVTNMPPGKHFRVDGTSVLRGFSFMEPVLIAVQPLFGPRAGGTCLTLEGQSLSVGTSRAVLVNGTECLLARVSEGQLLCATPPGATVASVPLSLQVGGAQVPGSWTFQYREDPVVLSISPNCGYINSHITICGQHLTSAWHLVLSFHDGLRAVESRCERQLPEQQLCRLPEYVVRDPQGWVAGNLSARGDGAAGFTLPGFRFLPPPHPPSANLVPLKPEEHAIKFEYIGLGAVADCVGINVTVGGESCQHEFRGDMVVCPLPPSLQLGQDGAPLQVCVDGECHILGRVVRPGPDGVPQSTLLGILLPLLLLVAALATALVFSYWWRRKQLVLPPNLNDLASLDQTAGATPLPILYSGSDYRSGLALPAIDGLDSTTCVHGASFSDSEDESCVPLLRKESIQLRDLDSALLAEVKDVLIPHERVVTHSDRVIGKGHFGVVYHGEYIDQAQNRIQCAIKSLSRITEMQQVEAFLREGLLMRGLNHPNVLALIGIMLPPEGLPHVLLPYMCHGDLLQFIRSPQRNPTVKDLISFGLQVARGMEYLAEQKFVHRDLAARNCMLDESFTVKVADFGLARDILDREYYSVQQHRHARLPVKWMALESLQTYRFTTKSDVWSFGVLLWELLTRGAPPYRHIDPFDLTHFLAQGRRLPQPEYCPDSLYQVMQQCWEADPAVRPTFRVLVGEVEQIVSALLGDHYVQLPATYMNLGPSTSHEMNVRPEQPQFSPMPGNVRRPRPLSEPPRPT
Sequence of Mast/stem cell growth factor receptor Kit (P10721 whole entry): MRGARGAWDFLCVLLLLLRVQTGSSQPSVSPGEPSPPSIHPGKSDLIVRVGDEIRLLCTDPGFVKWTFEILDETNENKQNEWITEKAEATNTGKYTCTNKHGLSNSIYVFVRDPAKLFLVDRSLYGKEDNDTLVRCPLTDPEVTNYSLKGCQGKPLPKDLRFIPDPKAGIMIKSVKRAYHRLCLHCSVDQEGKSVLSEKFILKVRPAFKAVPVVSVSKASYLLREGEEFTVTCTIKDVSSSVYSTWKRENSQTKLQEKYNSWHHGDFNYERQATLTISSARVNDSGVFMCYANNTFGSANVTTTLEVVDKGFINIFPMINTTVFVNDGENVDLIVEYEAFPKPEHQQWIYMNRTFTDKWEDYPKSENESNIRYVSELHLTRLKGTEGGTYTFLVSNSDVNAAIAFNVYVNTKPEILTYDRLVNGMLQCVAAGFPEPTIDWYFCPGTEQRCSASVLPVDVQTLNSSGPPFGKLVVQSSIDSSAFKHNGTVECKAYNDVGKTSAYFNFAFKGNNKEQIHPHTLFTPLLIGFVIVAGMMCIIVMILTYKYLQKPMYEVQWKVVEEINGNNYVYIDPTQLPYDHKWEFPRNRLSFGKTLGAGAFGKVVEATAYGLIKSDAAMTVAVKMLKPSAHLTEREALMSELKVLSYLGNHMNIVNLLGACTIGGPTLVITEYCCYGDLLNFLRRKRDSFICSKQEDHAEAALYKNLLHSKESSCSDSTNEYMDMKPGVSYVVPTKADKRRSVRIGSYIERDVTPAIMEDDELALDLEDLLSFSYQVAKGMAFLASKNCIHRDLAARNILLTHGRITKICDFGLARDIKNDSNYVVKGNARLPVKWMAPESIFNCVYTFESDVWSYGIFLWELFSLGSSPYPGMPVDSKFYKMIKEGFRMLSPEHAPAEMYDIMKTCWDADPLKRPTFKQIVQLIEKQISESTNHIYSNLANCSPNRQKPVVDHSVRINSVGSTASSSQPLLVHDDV

Compound	IC50 [1] [µM]	IC50 [2] [µM]	IC50 [3] [µM]	IC50 [4] [µM]	Ratio IC50 [5]	IC50 [6] [µM]	IC50 [7] [µM]	IC50 [8] [µM]	IC50 [9] [µM]	IC50 [10] [µM]	Ratio IC50 [11]	IC50 [12] [µM]
COc1cc2c(Oc3ccc(NC(=O)c4c(C)n(-c5ccc(C(F)(F)F)cc5)c(=O)n4C)cc3F)ccnc2cc1OCCCN1CCN(C)CC1	0.5	0.098	0.26	0.36								
COc1cc2c(Oc3ccc(NC(=O)c4c(C)n(-c5ccccc5)c(=O)n4C)cc3F)ccnc2cc1OCCCN1CCOCC1	0.98	0.32	0.74	0.79								
COc1cc2c(Oc3ccc(NC(=O)c4c(C)n(-c5ccccc5)c(=O)n4C)cc3F)ccnc2cc1OCCCN1CCCC1	1.46	0.51	0.94	1.03								
COc1cc2c(Oc3ccc(NC(=O)c4c(C)n(-c5ccccc5)c(=O)n4C)cc3F)ccnc2cc1OCCCN1CCCCC1	0.79	0.24	0.56	0.65								
COc1cc2c(Oc3ccc(NC(=O)c4c(C)n(-c5ccccc5)c(=O)n4C)cc3F)ccnc2cc1OCCCN1CCC(C)CC1	0.66	0.21	0.36	0.59								
COc1cc2c(Oc3ccc(NC(=O)c4c(C)n(-c5ccccc5)c(=O)n4C)cc3F)ccnc2cc1OCCCN1CCN(C)CC1	0.6	0.19	0.3	0.42								
COc1cc2c(Oc3ccc(NC(=O)c4c(C)n(-c5ccc(C)cc5)c(=O)n4C)cc3F)ccnc2cc1OCCCN1CCC(C)CC1	1.12	0.43	0.79	0.94								
COc1cc2c(Oc3ccc(NC(=O)c4c(C)n(-c5ccc(C)cc5)c(=O)n4C)cc3F)ccnc2cc1OCCCN1CCN(C)CC1	0.83	0.36	0.49	0.51								
COc1ccc(-n2c(C)c(C(=O)Nc3ccc(Oc4ccnc5cc(OCCCN6CCC(C)CC6)c(OC)cc45)c(F)c3)n(C)c2=O)cc1	1.04	0.49	0.79	0.94								
COc1ccc(-n2c(C)c(C(=O)Nc3ccc(Oc4ccnc5cc(OCCCN6CCN(C)CC6)c(OC)cc45)c(F)c3)n(C)c2=O)cc1	0.96	0.44	0.56	0.69								
COc1cc2c(Oc3ccc(NC(=O)c4c(C)n(-c5ccc(F)cc5)c(=O)n4C)cc3F)ccnc2cc1OCCCN1CCC(C)CC1	0.52	0.084	0.24	0.25								
COc1cc2c(Oc3ccc(NC(=O)c4c(C)n(-c5ccc(F)cc5)c(=O)n4C)cc3F)ccnc2cc1OCCCN1CCN(C)CC1	0.43	0.067	0.19	0.26								
COc1cc2c(Oc3ccc(NC(=O)c4c(C)n(-c5ccc(Cl)cc5)c(=O)n4C)cc3F)ccnc2cc1OCCCN1CCC(C)CC1	0.42	0.062	0.17	0.2								
COc1cc2c(Oc3ccc(NC(=O)c4c(C)n(-c5ccc(Cl)cc5)c(=O)n4C)cc3F)ccnc2cc1OCCCN1CCN(C)CC1	0.36	0.058	0.14	0.17								
COc1cc2c(Oc3ccc(NC(=O)c4c(C)n(-c5ccc(Br)cc5)c(=O)n4C)cc3F)ccnc2cc1OCCCN1CCC(C)CC1	0.68	0.16	0.28	0.55								
COc1cc2c(Oc3ccc(NC(=O)c4c(C)n(-c5ccc(Br)cc5)c(=O)n4C)cc3F)ccnc2cc1OCCCN1CCN(C)CC1	0.48	0.12	0.29	0.36								

Compound	IC50 [1] [µM]	IC50 [2] [µM]	IC50 [3] [µM]	IC50 [4] [µM]	Ratio IC50 [5]	IC50 [6] [µM]	IC50 [7] [µM]	IC50 [8] [µM]	IC50 [9] [µM]	IC50 [10] [µM]	Ratio IC50 [11]	IC50 [12] [µM]
COc1cc2c(Oc3ccc(NC(=O)c4c(C)n(-c5ccc(F)c(F)c5)c(=O)n4C)cc3F)ccnc2cc1OCCCN1CCOCC1	0.62	0.17	0.39	0.54								
COc1cc2c(Oc3ccc(NC(=O)c4c(C)n(-c5ccc(F)c(F)c5)c(=O)n4C)cc3F)ccnc2cc1OCCCN1CCC(C)CC1	0.53	0.095	0.23	0.23								
COc1cc2c(Oc3ccc(NC(=O)c4c(C)n(-c5ccc(F)c(F)c5)c(=O)n4C)cc3F)ccnc2cc1OCCCN1CCN(C)CC1	0.4	0.086	0.18	0.24								
COc1cc2c(Oc3ccc(NC(=O)c4c(C)n(-c5ccc(F)c(Cl)c5)c(=O)n4C)cc3F)ccnc2cc1OCCCN1CCC(C)CC1	0.43	0.089	0.2	0.25								
COc1cc2c(Oc3ccc(NC(=O)c4c(C)n(-c5ccc(F)c(Cl)c5)c(=O)n4C)cc3F)ccnc2cc1OCCCN1CCN(C)CC1	0.38	0.073	0.14	0.21								
COc1cc2c(Oc3ccc(NC(=O)c4c(C)n(-c5ccc(OC(F)(F)F)cc5)c(=O)n4C)cc3F)ccnc2cc1OCCCN1CCC(C)CC1	0.62	0.14	0.4	0.59								
COc1cc2c(Oc3ccc(NC(=O)c4c(C)n(-c5ccc(OC(F)(F)F)cc5)c(=O)n4C)cc3F)ccnc2cc1OCCCN1CCN(C)CC1	0.44	0.12	0.27	0.34								
COc1cc2c(Oc3ccc(NC(=O)c4c(C)n(-c5ccc(C(F)(F)F)cc5)c(=O)n4C)cc3F)ccnc2cc1OCCCN1CCC(C)CC1	0.54	0.13	0.36	0.41								
COc1cc2c(Oc3ccc(NC(=O)c4c(C)n(-c5cccc(C(F)(F)F)c5)c(=O)n4C)cc3F)ccnc2cc1OCCCN1CCC(C)CC1	0.88	0.32	0.52	0.58								
COc1cc2c(Oc3ccc(NC(=O)c4c(C)n(-c5cccc(C(F)(F)F)c5)c(=O)n4C)cc3F)ccnc2cc1OCCCN1CCN(C)CC1	0.77	0.2	0.43	0.57								
COc1cc2c(Oc3ccc(NC(=O)c4c(C)n(-c5ccccc5C(F)(F)F)c(=O)n4C)cc3F)ccnc2cc1OCCCN1CCC(C)CC1	0.45	0.081	0.14	0.22								
COc1cc2c(Oc3ccc(NC(=O)c4c(C)n(-c5ccccc5C(F)(F)F)c(=O)n4C)cc3F)ccnc2cc1OCCCN1CCN(C)CC1	0.37	0.069	0.13	0.19								
COc1cc2c(Oc3ccc(NC(=O)c4c(C)n(-c5ccccc5Cl)c(=O)n4C)cc3F)ccnc2cc1OCCCN1CCC(C)CC1	0.32	0.043	0.15	0.18								
COc1cc2c(Oc3ccc(NC(=O)c4c(C)n(-c5ccccc5Cl)c(=O)n4C)cc3F)ccnc2cc1OCCCN1CCN(C)CC1	0.31	0.037	0.12	0.13								
COc1cc2c(Oc3ccc(NC(=O)c4[nH]c(=O)n(-c5ccccc5Cl)c4C)cc3F)ccnc2cc1OCCCN1CCN(C)CC1	0.25	0.014	0.086	0.1	2.1	0.27	> 100	0.0382	0.0926	0.134	8.6	0.00142
